According to ChEMBL document CHEMBL1255429, “Efflux pumps are involved in the defense of Gram-negative bacteria against the natural products isobavachalcone and diospyrone” (2010):

Experiments:
Assay type in all cases: functional
[1] = system: Escherichia coli; assay: Antimicrobial activity against Escherichia coli AG100A after 18 hrs by rapid INT colorimetric assay
In short: (§1)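 Strains precultured overnight on Mueller-Hinton agar. Samples dissolved in DMSO-MHB, serially diluted twofold in MHB, inoculum 1.5 × 10^6 CFU/ml in MHB added; 37°C, 18 h; final DMSO <2.5%. 0.2 mg/ml INT then added, 30 min at 37°C. MIC = lowest concentration preventing yellow-to-pink reduction, i.e. complete growth inhibition.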

[2] = system: Klebsiella aerogenes; assay: Antimicrobial activity against Enterobacter aerogenes EA27 after 18 hrs by rapid INT colorimetric assay; settings: EA27, 18 h
In short: (§2)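 Strains precultured overnight on Mueller-Hinton agar. Sample dissolved in DMSO-MHB, twofold serial dilutions in MHB, inoculum 1.5 × 10^6 CFU/ml; final DMSO below 2.5%. Incubated 37°C 18 h, then 0.2 mg/ml INT added, 30 min at 37°C. MIC = lowest concentration preventing yellow-to-pink change (complete growth inhibition). DMSO-only wells as negative control.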

[3] = system: Klebsiella aerogenes; assay: Antimicrobial activity against Enterobacter aerogenes EA3 after 18 hrs by rapid INT colorimetric assay; settings: EA3, 18 h; in short: as §2
[4] = system: Enterobacter cloacae; assay: Antimicrobial activity against Enterobacter cloacae Ec07769 after 18 hrs by rapid INT colorimetric assay; settings: Ec07769, 18 h; in short: as §2
[5] = system: Escherichia coli; assay: Antimicrobial activity against tetracycline-resistant Escherichia coli AG102 after 18 hrs by rapid INT colorimetric assay in presence of efflux pump inhibitor phenylalanine arginine; settings: AG102, 18 h
In short: (§3)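 Broth microdilution MIC in Mueller-Hinton broth with PAßN at a final 20 μg/ml throughout. Twofold dilutions of sample from DMSO-MHB stock; inoculum 1.5 × 10^6 CFU/ml; 18 h at 37°C, final DMSO <2.5%. Growth read by INT (0.2 mg/ml, 30 min, 37°C). MIC taken as lowest concentration with no pink colour.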

[6] = system: Klebsiella aerogenes; assay: Antimicrobial activity against Enterobacter aerogenes EA298 after 18 hrs by rapid INT colorimetric assay in presence of efflux pump inhibitor phenylalanine arginine; settings: EA298, 18 h
[7] = system: Escherichia coli; assay: Antimicrobial activity against tetracycline-resistant Escherichia coli AG100A after 18 hrs by rapid INT colorimetric assay in presence of efflux pump inhibitor phenylalanine arginine; in short: as §3
[8] = system: Klebsiella pneumoniae; assay: Antimicrobial activity against Klebsiella pneumoniae KP63 after 18 hrs by rapid INT colorimetric assay; settings: KP63, 18 h; in short: as §2
[9] = system: Klebsiella aerogenes; assay: Antimicrobial activity against Enterobacter aerogenes EA289 after 18 hrs by rapid INT colorimetric assay; settings: EA289, 18 h; in short: as §2
[10] = system: Pseudomonas aeruginosa; assay: Antimicrobial activity against Pseudomonas aeruginosa PA124 after 18 hrs by rapid INT colorimetric assay in presence of efflux pump inhibitor phenylalanine arginine; settings: PA124, 18 h
[11] = system: Pseudomonas aeruginosa; assay: Antimicrobial activity against Pseudomonas aeruginosa PAO1 after 18 hrs by rapid INT colorimetric assay; settings: PAO1, 18 h; in short: as §1
[12] = system: Klebsiella aerogenes; assay: Antimicrobial activity against Enterobacter aerogenes EA294 after 18 hrs by rapid INT colorimetric assay in presence of efflux pump inhibitor phenylalanine arginine; settings: EA294, 18 h
[13] = system: Klebsiella aerogenes; assay: Antimicrobial activity against Enterobacter aerogenes EA5 after 18 hrs by rapid INT colorimetric assay; settings: EA5, 18 h; in short: as §2
[14] = system: Pseudomonas aeruginosa; assay: Antimicrobial activity against Pseudomonas aeruginosa PAO1 after 18 hrs by rapid INT colorimetric assay in presence of efflux pump inhibitor phenylalanine arginine; settings: PAO1, 18 h
[15] = system: Escherichia coli; assay: Antimicrobial activity against Escherichia coli ATCC 10536 after 18 hrs by rapid INT colorimetric assay in presence of efflux pump inhibitor phenylalanine arginine beta-naphthylamide; settings: ATCC 10536, 18 h; in short: as §3
[16] = system: Escherichia coli; assay: Antimicrobial activity against Escherichia coli AG100 after 18 hrs by rapid INT colorimetric assay in presence of efflux pump inhibitor phenylalanine arginine; settings: AG100, 18 h
[17] = system: Klebsiella aerogenes; assay: Antimicrobial activity against Enterobacter aerogenes EA27 after 18 hrs by rapid INT colorimetric assay in presence of efflux pump inhibitor phenylalanine arginine; settings: EA27, 18 h
[18] = system: Klebsiella aerogenes; assay: Antimicrobial activity against Enterobacter aerogenes EA-CM64 after 18 hrs by rapid INT colorimetric assay in presence of efflux pump inhibitor phenylalanine arginine; settings: EA-CM64, 18 h
[19] = system: Pseudomonas aeruginosa; assay: Antimicrobial activity against Pseudomonas aeruginosa PA124 after 18 hrs by rapid INT colorimetric assay; settings: PA124, 18 h; in short: as §1
[20] = system: Klebsiella aerogenes; assay: Antimicrobial activity against Enterobacter aerogenes EA289 after 18 hrs by rapid INT colorimetric assay in presence of efflux pump inhibitor phenylalanine arginine; settings: EA289, 18 h
[21] = system: Escherichia coli; assay: Antimicrobial activity against Escherichia coli ATCC 10536 after 18 hrs by rapid INT colorimetric assay; settings: ATCC 10536, 18 h; in short: as §2
[22] = system: Klebsiella aerogenes; assay: Antimicrobial activity against Enterobacter aerogenes EA3 after 18 hrs by rapid INT colorimetric assay in presence of efflux pump inhibitor phenylalanine arginine; settings: EA3, 18 h
[23] = system: Escherichia coli; assay: Antimicrobial activity against tetracycline-resistant Escherichia coli AG100A after 18 hrs by rapid INT colorimetric assay; in short: as §1
[24] = system: Klebsiella pneumoniae; assay: Antimicrobial activity against Klebsiella pneumoniae KP55 after 18 hrs by rapid INT colorimetric assay in presence of efflux pump inhibitor phenylalanine arginine; settings: KP55, 18 h
[25] = system: Klebsiella aerogenes; assay: Antimicrobial activity against Enterobacter aerogenes EA294 after 18 hrs by rapid INT colorimetric assay; settings: EA294, 18 h; in short: as §1
[26] = system: Escherichia coli; assay: Antimicrobial activity against tetracycline-resistant Escherichia coli AG102 after 18 hrs by rapid INT colorimetric assay; settings: AG102, 18 h; in short: as §1
[27] = system: Escherichia coli; assay: Antimicrobial activity against Escherichia coli AG100A after 18 hrs by rapid INT colorimetric assay in presence of efflux pump inhibitor phenylalanine arginine
[28] = system: Klebsiella aerogenes; assay: Antimicrobial activity against Enterobacter aerogenes ATCC 13048 after 18 hrs by rapid INT colorimetric assay in presence of efflux pump inhibitor phenylalanine arginine; settings: ATCC 13048, 18 h
[29] = system: Klebsiella pneumoniae; assay: Antimicrobial activity against Klebsiella pneumoniae KP63 after 18 hrs by rapid INT colorimetric assay in presence of efflux pump inhibitor phenylalanine arginine; settings: KP63, 18 h
[30] = system: Klebsiella aerogenes; assay: Antimicrobial activity against Enterobacter aerogenes EA5 after 18 hrs by rapid INT colorimetric assay in presence of efflux pump inhibitor phenylalanine arginine; settings: EA5, 18 h
[31] = system: Escherichia coli; assay: Antimicrobial activity against Escherichia coli ATCC 8739 after 18 hrs by rapid INT colorimetric assay in presence of efflux pump inhibitor phenylalanine arginine; settings: ATCC 8739, 18 h; in short: as §3
[32] = system: Klebsiella pneumoniae; assay: Antimicrobial activity against Klebsiella pneumoniae ATCC 11296 after 18 hrs by rapid INT colorimetric assay; settings: ATCC 11296, 18 h; in short: as §1
[33] = system: Enterobacter cloacae; assay: Antimicrobial activity against Enterobacter cloacae Ec1194 after 18 hrs by rapid INT colorimetric assay in presence of efflux pump inhibitor phenylalanine arginine; settings: Ec1194, 18 h; in short: as §3
[34] = system: Klebsiella aerogenes; assay: Antimicrobial activity against Enterobacter aerogenes EA298 after 18 hrs by rapid INT colorimetric assay; settings: EA298, 18 h; in short: as §1
[35] = system: Klebsiella pneumoniae; assay: Antimicrobial activity against Klebsiella pneumoniae KP55 after 18 hrs by rapid INT colorimetric assay; settings: KP55, 18 h; in short: as §2
[36] = system: Enterobacter cloacae; assay: Antimicrobial activity against Enterobacter cloacae Ec07769 after 18 hrs by rapid INT colorimetric assay in presence of efflux pump inhibitor phenylalanine arginine; settings: Ec07769, 18 h
[37] = system: Klebsiella pneumoniae; assay: Antimicrobial activity against Klebsiella pneumoniae ATCC 11296 after 18 hrs by rapid INT colorimetric assay in presence of efflux pump inhibitor phenylalanine arginine; settings: ATCC 11296, 18 h
[38] = system: Enterobacter cloacae; assay: Antimicrobial activity against Enterobacter cloacae Ec1194 after 18 hrs by rapid INT colorimetric assay; settings: Ec1194, 18 h; in short: as §2
[39] = system: Escherichia coli; assay: Antimicrobial activity against Escherichia coli ATCC 8739 after 18 hrs by rapid INT colorimetric assay; settings: ATCC 8739, 18 h; in short: as §1
[40] = system: Klebsiella aerogenes; assay: Antimicrobial activity against Enterobacter aerogenes ATCC 13048 after 18 hrs by rapid INT colorimetric assay; settings: ATCC 13048, 18 h; in short: as §2
[41] = system: Klebsiella aerogenes; assay: Antimicrobial activity against Enterobacter aerogenes EA-CM64 after 18 hrs by rapid INT colorimetric assay; settings: EA-CM64, 18 h; in short: as §1
[42] = system: Escherichia coli; assay: Antimicrobial activity against Escherichia coli AG100 after 18 hrs by rapid INT colorimetric assay; settings: AG100, 18 h; in short: as §1

Measured: MIC

O=C(N[C@H](CO)[C@H](O)c1ccc([N+](=O)[O-])cc1)C(Cl)Cl [CHLORAMPHENICOL]
128 µg/mL: [11] | [17] | [20] | [22] | [29]
0.5 µg/mL: [1] | [15]
2 µg/mL: [5] | [7] | [32] | [37] | [38]
32 µg/mL: [23] | [26] | [30] | [35]
16 µg/mL: [6] | [12]
0.25 µg/mL: [16] | [27]
256 µg/mL: [19] | [36] | [41]
1 µg/mL: [21] | [28] | [31] | [33]
64 µg/mL: [25] | [34]
4 µg/mL: [24] | [39] | [40] | [42]
8 µg/mL: [10] | [14] | [18]
> 256 µg/mL: all other assays above

CC1=C(c2c(C)cc(O)c3c2C(=O)C(c2c(O)c4c(C)cccc4oc2=O)=C(c2c(O)c4c(C)cccc4oc2=O)C3=O)C(=O)c2c(O)cccc2C1=O [DIOSPYRONE]
1 µg/mL: [10] | [16]
0.12 µg/mL: [27]
16 µg/mL: [6] | [17] | [18] | [23]
2 µg/mL: [5] | [15] | [33] | [37]
0.24 µg/mL: [7]
64 µg/mL: [11] | [19] | [22] | [26] | [30] | [35] | [42]
4 µg/mL: [1] | [14] | [29] | [31]
8 µg/mL: [12] | [20] | [24] | [36]
32 µg/mL: [8] | [21] | [28] | [32] | [34] | [38]
128 µg/mL: all other assays above
